From ChEMBL document CHEMBL1126647, “Fluorine-18-labeled progestin ketals: synthesis and target tissue uptake selectivity of potential imaging agents for receptor-positive breast tumors” (J Med Chem, 1993)

How the values were obtained:
[1] = biological target: T1, Progesterone receptor (Rattus norvegicus) (UniProt Q63449); assay: Tissue distribution in kidney 1 hr after [18F]4 injection into estrogen-primed immature rats at low dose; format: functional, tissue-based
T1 sequence (whole entry): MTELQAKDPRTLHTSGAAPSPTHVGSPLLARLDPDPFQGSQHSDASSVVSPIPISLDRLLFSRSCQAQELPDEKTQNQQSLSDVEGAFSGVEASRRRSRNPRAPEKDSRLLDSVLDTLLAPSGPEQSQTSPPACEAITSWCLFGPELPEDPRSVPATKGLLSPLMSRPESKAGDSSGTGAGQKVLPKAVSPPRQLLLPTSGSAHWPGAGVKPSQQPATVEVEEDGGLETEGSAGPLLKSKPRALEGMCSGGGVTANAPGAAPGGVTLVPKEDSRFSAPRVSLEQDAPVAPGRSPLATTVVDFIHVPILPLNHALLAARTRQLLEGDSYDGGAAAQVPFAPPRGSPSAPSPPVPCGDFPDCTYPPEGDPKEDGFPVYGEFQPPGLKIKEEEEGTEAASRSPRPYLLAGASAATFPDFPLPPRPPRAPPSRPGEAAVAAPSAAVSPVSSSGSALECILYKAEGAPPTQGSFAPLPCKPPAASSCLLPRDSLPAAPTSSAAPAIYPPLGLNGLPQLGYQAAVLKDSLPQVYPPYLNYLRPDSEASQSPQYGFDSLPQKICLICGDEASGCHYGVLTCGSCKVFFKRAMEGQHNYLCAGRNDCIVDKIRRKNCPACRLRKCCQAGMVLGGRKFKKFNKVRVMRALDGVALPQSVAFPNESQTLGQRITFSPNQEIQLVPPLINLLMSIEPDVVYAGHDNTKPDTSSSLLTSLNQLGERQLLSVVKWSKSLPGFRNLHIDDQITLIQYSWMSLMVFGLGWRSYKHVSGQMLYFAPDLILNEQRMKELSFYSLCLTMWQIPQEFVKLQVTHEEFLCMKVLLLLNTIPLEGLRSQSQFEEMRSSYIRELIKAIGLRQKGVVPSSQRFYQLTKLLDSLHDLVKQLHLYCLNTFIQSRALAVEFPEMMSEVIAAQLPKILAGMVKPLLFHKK
Procedure, shortened: (§1)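 Estrogen-primed immature female Sprague-Dawley rats (estradiol 5 μg s.c. daily ×2, used 24 h later) were given a reduced tracer dose of 30 μCi in 0.04 mL 10% ethanol/saline, tail vein iv, under ether. Decapitated at 1 h; organs weighed and gamma-counted. Results as %ID/g or uterus/tissue ratio, mean ± SD, n = 5.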

[2] = biological target: T1, Progesterone receptor (Rattus norvegicus); assay: Tissue distribution in liver 3 hr after [18F]-4 injection into estrogen-primed immature rats; format: functional, tissue-based
Procedure, shortened: (§2)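 Immature female Sprague-Dawley rats, estradiol-primed (5 μg s.c. in 20% ethanol/sunflower oil, two successive days, used 24 h later). Tracer (30 Ci/mmol) in 10% ethanol/saline was injected iv into the tail vein under ether anesthesia. Animals were decapitated 3 h postinjection; organs weighed and gamma-counted. %ID/g, mean ± SD, n = 5.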

[3] = biological target: T1, Progesterone receptor (Rattus norvegicus); assay: Tissue distribution in uterus/muscle 1 hr after [18F]4 injection into estrogen-primed immature rats at normal dose; format: functional, tissue-based
Procedure, shortened: (§3)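 Female Sprague-Dawley rats, 23 days old, primed with estradiol 5 μg s.c. in 20% ethanol/sunflower oil on two days and used 24 h later. Under ether, they received 51 μCi tracer (30 Ci/mmol) iv via the tail vein in 0.1 mL 10% ethanol/saline. Killed by decapitation at 1 h; tissues weighed and gamma-counted. Results as %ID/g or tissue ratios, mean ± SD, n = 5.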

[4] = biological target: T1, Progesterone receptor (Rattus norvegicus); assay: Tissue distribution in liver 1 hr after [18F]4 injection into estrogen-primed immature rats at low dose; format: functional, tissue-based; procedure, shortened: as §1
[5] = biological target: T1, Progesterone receptor (Rattus norvegicus); assay: Tissue distribution in liver 1 hr after [18F]4 injection into estrogen-primed immature rats co-injected with uterine uptake blocker (ORG 2058); format: functional, tissue-based
Procedure, shortened: (§4)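 Blocking group: estrogen-primed immature female Sprague-Dawley rats (estradiol 5 μg s.c. ×2 days, used 24 h later). ORG 2058 18 μg was co-injected with the tracer dose iv via tail vein, 0.2 mL injection volume in 10% ethanol/saline. Killed 1 h later; tissues weighed and gamma-counted. Results as %ID/g or ratios, mean ± SD, n = 5.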

[6] = biological target: T1, Progesterone receptor (Rattus norvegicus); assay: Tissue distribution in ovaries 1 hr after [18F]4 injection into estrogen-primed immature rats co-injected with uterine uptake blocker (ORG2058); format: functional, tissue-based; settings: Female gonad; procedure, shortened: as §4
[7] = biological target: T1, Progesterone receptor (Rattus norvegicus); assay: Tissue distribution in uterus/blood 1 hr after [18F]4 injection into estrogen-primed immature rats at low dose; format: functional, tissue-based; procedure, shortened: as §1
[8] = biological target: T1, Progesterone receptor (Rattus norvegicus); assay: Tissue distribution in brain 1 hr after [18F]4 injection into estrogen-primed immature rats at normal dose; format: functional, tissue-based; procedure, shortened: as §3
[9] = biological target: T1, Progesterone receptor (Rattus norvegicus); assay: Tissue distribution in ovaries 1 hr after [18F]4 injection into estrogen-primed immature rats at normal dose; format: functional, tissue-based; settings: Female gonad; procedure, shortened: as §3
[10] = Partition coefficient (logP); format: physicochemical; settings: octanol/water
Procedure, shortened: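 Octanol/water partition measured as log P by the Minick method. For some reference progestins, log P was also measured by shake flask.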

[11] = biological target: T1, Progesterone receptor (Rattus norvegicus); assay: Tissue distribution in uterus 1 hr after [18F]4 injection into estrogen-primed immature rats at low dose; format: functional, tissue-based; procedure, shortened: as §1
[12] = biological target: T1, Progesterone receptor (Rattus norvegicus); assay: Tissue distribution in uterus 1 hr after [18F]4 injection into estrogen-primed immature rats at normal dose; format: functional, tissue-based; procedure, shortened: as §3
[13] = biological target: T1, Progesterone receptor (Rattus norvegicus); assay: Tissue distribution in brain 1 hr after [18F]-4 injection into estrogen-primed immature rats co-injected with uterine uptake blocker (ORG 2058); format: functional, tissue-based; procedure, shortened: as §4
[14] = biological target: T1, Progesterone receptor (Rattus norvegicus); assay: Tissue distribution in kidney 1 hr after [18F]4 injection into estrogen-primed immature rats co-injected with uterine uptake blocker ([…]); format: functional, tissue-based; procedure, shortened: as §4
[15] = biological target: T1, Progesterone receptor (Rattus norvegicus); assay: Tissue distribution in lung 1 hr after [18F]4 injection into estrogen-primed immature rats co-injected with uterine uptake blocker (ORG 2058); format: functional, tissue-based; procedure, shortened: as §4
[16] = biological target: T1, Progesterone receptor (Rattus norvegicus); assay: Tissue distribution in fat 1 hr after [18F]4 injection into estrogen-primed immature rats at normal dose; format: functional, tissue-based; settings: Adipose tissue; procedure, shortened: as §3
[17] = biological target: T1, Progesterone receptor (Rattus norvegicus); assay: Tissue distribution in kidney 3 hr after [18F]4 injection into estrogen-primed immature rats; format: functional, tissue-based; procedure, shortened: as §2
[18] = biological target: T1, Progesterone receptor (Rattus norvegicus); assay: Tissue distribution in uterus 3 hr after [18F]4 injection into estrogen-primed immature rats; format: functional, tissue-based; procedure, shortened: as §2
[19] = biological target: T1, Progesterone receptor (Rattus norvegicus); assay: Tissue distribution in muscle 3 hr after [18F]4 injection into estrogen-primed immature rats; format: functional, tissue-based; procedure, shortened: as §2
[20] = biological target: T1, Progesterone receptor (Rattus norvegicus); assay: Tissue distribution in uterus/blood 3 hr after [18F]4 injection into estrogen-primed immature rats at low dose; format: functional, tissue-based
[21] = biological target: T1, Progesterone receptor (Rattus norvegicus); assay: Tissue distribution in lung 1 hr after [18F]4 injection into estrogen-primed immature rats at low dose; format: functional, tissue-based; procedure, shortened: as §1
[22] = biological target: T1, Progesterone receptor (Rattus norvegicus); assay: Tissue distribution in ovaries 3 hr after [18F]4 injection into estrogen-primed immature rats; format: functional, tissue-based; settings: Female gonad; procedure, shortened: as §2
[23] = biological target: T1, Progesterone receptor (Rattus norvegicus); assay: Tissue distribution in brain 1 hr after [18F]-4 injection into estrogen-primed immature rats at low dose; format: functional, tissue-based; procedure, shortened: as §1
[24] = biological target: T1, Progesterone receptor (Rattus norvegicus); assay: Tissue distribution in bone 1 hr after [18F]4 injection into estrogen-primed immature rats at low dose; format: functional, tissue-based; settings: Bone element; procedure, shortened: as §1
[25] = biological target: T1, Progesterone receptor (Rattus norvegicus); assay: Tissue distribution in bone 1 hr after [18F]4 injection into estrogen-primed immature rats at normal dose; format: functional, tissue-based; settings: Bone element; procedure, shortened: as §3
[26] = biological target: T1, Progesterone receptor (Rattus norvegicus); assay: Tissue distribution in fat 3 hr after [18F]4 injection into estrogen-primed immature rats; format: functional, tissue-based; settings: Adipose tissue; procedure, shortened: as §2
[27] = biological target: T1, Progesterone receptor (Rattus norvegicus); assay: Tissue distribution in uterus/blood 1 hr after [18F]4 injection into estrogen-primed immature rats co-injected with uterine uptake blocker (ORG 2058); format: functional, tissue-based; procedure, shortened: as §4
[28] = biological target: T1, Progesterone receptor (Rattus norvegicus); assay: Tissue distribution in kidney 1 hr after [18F]4 injection into estrogen-primed immature rats at normal dose; format: functional, tissue-based; procedure, shortened: as §3
[29] = biological target: T1, Progesterone receptor (Rattus norvegicus); assay: Tissue distribution in muscle 1 hr after [18F]4 injection into estrogen-primed immature rats at low dose; format: functional, tissue-based; procedure, shortened: as §1

SMILES	Injected dose/g [1]	Injected dose/g [2]	uterus/muscle ratio [3]	Injected dose/g [4]	Injected dose/g [5]	Injected dose/g [6]	uterus/blood ratio [7]	Injected dose/g [8]	Injected dose/g [9]	logP [10]	Injected dose/g [11]	Injected dose/g [12]	Injected dose/g [13]	Injected dose/g [14]	Injected dose/g [15]	Injected dose/g [16]	Injected dose/g [17]	Injected dose/g [18]	Injected dose/g [19]	uterus/blood ratio [20]	further results
CC(=O)[C@@]12O[C@](C)(c3ccc(F)cc3)O[C@@H]1CC1C3CCC4=CC(=O)CC[C@]4(C)C3CC[C@@]12C (stereo partly drawn)	2.27%	1.93%	3.85	3.62%	3.16%	2.29%	6.34	0.56%	3.93%	5.71	3.3%	3.08%	0.55%	2.18%	1.26%	5.76%	1.47%	2.13%	0.49%	7.57	Injected dose/g [21]: 1.46%; Injected dose/g [22]: 2.19%; Injected dose/g [23]: 0.57%; Injected dose/g [24]: 1.77%; Injected dose/g [25]: 1.76%; Injected dose/g [26]: 5.06%; uterus/blood ratio [27]: 3.06; Injected dose/g [28]: 2.18%; Injected dose/g [29]: 0.82%
C[C@@]1(c2ccc(F)cc2)O[C@@H]2CC3C4CCC5=CC(=O)CC[C@@H]5C4CC[C@]3(C)[C@]2(C(=O)CO)O1 (stereo partly drawn)	1.57%	1.36%	8.2	3.93%	3.56%	1.37%	14.5	0.34%	2.8%	4.92	4.06%	3.65%	0.28%	1.28%	0.54%	3.53%	0.45%	3.86%	0.16%	38	Injected dose/g [21]: 0.72%; Injected dose/g [22]: 1.78%; Injected dose/g [23]: 0.39%; Injected dose/g [24]: 0.68%; Injected dose/g [25]: 0.62%; Injected dose/g [26]: 1.64%; uterus/blood ratio [27]: 3.69; Injected dose/g [28]: 1.42%; Injected dose/g [29]: 0.464%
